Active and inactive are the calls of the source. The rule behind the calls is not given here.
Legend:
Mus musculus [1] = organism: Mus musculus; assay: Toxicity in Swiss-Webster mouse assessed as increase in body fat after 28 days relative to control; assay type: organism-based; conditions: in vivo, 672 h
Summary of the method: (§1)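 Male Swiss–Webster mice, three months old, singly housed, 12-h light cycle, chow ad libitum. Oral treatment for 28 days with vehicle or 3, 10, 30 mg/kg. Percentage body fat measured by DEXA, compared against vehicle controls.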

Mus musculus [2] = assay: Toxicity in Swiss-Webster mouse assessed as decrease in bone formation at 30 mg/kg after 28 days; assay type: organism-based; parameters: dose 30 mg/kg; conditions: in vivo, 672 h
Summary of the method: (§2)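 Male Swiss–Webster mice, three months old, singly housed on standard chow, dosed orally for 28 days (vehicle; 3, 10, 30 mg/kg). Alizarin red 30 mg/kg s.c. at baseline DXA and calcein 15 mg/kg s.c. at final DXA for labeling. Tibial cortical histomorphometry under epifluorescence. Periosteal BFR = double-labeled surface × MAR/periosteal perimeter.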

Progesterone receptor = target: T1, Progesterone receptor (Homo sapiens, UniProt P06401); assay: Binding affinity to human recombinant progesterone-A receptor expressed in SF9 cells
T1 sequence (P06401 whole entry): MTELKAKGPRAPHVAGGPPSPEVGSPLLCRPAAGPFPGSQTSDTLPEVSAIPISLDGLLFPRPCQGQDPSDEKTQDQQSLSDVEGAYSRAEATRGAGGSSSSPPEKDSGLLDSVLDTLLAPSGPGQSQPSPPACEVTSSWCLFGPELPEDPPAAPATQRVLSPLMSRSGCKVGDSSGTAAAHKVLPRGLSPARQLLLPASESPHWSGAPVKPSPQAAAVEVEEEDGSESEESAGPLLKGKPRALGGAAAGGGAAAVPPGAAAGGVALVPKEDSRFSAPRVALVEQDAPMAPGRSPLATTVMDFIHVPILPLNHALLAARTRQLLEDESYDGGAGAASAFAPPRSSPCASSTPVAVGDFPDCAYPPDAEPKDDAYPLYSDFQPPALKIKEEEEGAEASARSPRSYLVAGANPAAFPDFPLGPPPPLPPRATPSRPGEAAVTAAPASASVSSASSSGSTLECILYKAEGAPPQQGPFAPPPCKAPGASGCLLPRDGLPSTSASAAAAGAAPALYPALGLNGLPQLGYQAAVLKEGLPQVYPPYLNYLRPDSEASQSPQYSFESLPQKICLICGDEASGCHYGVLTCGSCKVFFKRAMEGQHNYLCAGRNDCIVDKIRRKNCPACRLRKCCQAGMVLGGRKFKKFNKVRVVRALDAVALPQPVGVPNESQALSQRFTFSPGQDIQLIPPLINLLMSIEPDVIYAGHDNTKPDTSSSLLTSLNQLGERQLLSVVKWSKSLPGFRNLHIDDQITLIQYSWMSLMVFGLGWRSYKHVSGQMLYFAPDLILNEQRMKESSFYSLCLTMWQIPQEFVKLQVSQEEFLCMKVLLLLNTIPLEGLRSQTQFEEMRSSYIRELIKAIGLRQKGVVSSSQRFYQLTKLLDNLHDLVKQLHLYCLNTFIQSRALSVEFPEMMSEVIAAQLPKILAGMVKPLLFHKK
Summary of the method: (§3)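 Receptor source: extracts of SF-9 insect cells infected with recombinant baculovirus expressing the indicated receptor. Affinity was measured in a labeled-hormone binding assay.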

Androgen receptor = target: T2, Androgen receptor (Homo sapiens, UniProt P10275); assay: Binding affinity to human recombinant androgen receptor expressed in SF9 cells; summary of the method: as §3
T2 sequence (P10275 whole entry): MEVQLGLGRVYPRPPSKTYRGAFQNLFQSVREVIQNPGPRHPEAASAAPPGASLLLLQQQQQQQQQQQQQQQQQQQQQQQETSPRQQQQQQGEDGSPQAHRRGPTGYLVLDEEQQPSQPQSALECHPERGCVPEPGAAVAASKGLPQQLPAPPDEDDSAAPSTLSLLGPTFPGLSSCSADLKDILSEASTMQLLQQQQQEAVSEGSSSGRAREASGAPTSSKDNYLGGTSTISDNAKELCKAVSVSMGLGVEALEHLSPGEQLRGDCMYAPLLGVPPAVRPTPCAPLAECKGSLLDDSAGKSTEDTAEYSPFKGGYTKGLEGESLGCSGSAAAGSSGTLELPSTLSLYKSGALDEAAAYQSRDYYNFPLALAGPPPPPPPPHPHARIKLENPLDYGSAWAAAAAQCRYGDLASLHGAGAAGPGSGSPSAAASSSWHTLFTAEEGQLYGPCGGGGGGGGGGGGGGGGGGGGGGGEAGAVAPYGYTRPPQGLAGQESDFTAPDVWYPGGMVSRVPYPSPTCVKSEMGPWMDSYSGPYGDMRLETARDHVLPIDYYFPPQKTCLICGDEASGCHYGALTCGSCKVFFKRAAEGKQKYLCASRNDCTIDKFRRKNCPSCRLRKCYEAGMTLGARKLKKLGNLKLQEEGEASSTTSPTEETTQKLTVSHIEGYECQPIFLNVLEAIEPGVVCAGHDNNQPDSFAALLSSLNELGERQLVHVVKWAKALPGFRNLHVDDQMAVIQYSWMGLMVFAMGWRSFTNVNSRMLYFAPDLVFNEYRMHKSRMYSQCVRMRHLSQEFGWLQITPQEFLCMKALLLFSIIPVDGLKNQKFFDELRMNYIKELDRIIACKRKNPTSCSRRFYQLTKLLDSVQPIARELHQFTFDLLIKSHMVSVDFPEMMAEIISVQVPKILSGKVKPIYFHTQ

Mus musculus [3] = assay: Inhibition of collagen-induced arthritis in DBA/1 mouse at less than 3 mg/kg, po after 15 days; assay type: functional, organism-based; parameters: dose 3 mg/kg
Summary of the method: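 Female DBA/1 mice, 6–8 weeks old, acclimatized 10 days. Bovine type II collagen (stored at 4 mg/ml in 0.01 M acetic acid) with complete Freund's adjuvant given intradermally at tail base on days 1 and 7. Daily oral gavage days 17–31 (15 days). Limbs scored 0–4 for clinical arthritis signs; 10 mice/group. One-way ANOVA with Fisher's LSD, P < 0.05.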

Mus musculus [4] = assay: Toxicity in Swiss-Webster mouse assessed as decrease in bone formation at 3 mg/kg after 28 days; assay type: organism-based; parameters: dose 3 mg/kg; conditions: in vivo, 672 h; summary of the method: as §2
Mus musculus [5] = assay: Toxicity in Swiss-Webster mouse assessed as decrease in bone formation at 10 mg/kg after 28 days; assay type: organism-based; parameters: dose 10 mg/kg; conditions: in vivo, 672 h; summary of the method: as §2
[6] = target: T3, Glucocorticoid receptor (Rattus norvegicus) (UniProt P06536); assay: Activity at endogenous glucocorticoid receptor in rat H42E liver cells assessed as increase in transcriptional activation of phosphoenol pyruvate carboxykinase at 0.01 uM after 24 hrs by RT-PCR; assay type: cell-based
T3 sequence (whole entry): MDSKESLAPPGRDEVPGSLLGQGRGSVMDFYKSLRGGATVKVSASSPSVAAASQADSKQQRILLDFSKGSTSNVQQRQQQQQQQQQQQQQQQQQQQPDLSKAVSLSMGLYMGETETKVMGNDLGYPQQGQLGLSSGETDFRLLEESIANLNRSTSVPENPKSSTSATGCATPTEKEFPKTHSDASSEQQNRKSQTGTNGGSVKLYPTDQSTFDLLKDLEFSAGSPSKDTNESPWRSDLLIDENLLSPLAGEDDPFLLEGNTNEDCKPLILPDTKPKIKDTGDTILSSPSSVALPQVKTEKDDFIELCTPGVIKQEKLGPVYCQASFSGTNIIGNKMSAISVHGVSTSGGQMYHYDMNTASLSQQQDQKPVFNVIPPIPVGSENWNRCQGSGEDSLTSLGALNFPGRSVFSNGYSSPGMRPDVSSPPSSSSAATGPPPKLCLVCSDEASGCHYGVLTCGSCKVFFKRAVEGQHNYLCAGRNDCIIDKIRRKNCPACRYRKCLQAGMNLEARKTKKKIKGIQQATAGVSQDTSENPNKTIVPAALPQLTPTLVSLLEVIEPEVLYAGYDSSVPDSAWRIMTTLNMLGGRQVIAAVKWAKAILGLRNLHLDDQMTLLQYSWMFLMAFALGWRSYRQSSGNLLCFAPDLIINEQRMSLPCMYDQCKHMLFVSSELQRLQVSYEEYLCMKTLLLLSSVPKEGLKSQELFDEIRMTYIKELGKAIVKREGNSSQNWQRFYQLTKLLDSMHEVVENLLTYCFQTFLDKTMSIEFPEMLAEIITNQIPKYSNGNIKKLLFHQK
Summary of the method: (§4)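 H4IIE rat liver cells (endogenous GR) kept in 10% FBS, seeded overnight at 3.5 × 10^5 cells/well, then given vehicle or compound in 10% dextran/charcoal-treated FBS for 24 h. RNA extracted, first-strand cDNA made, real-time PCR run (40 cycles). Target signal divided by 36B4 control gene. Triplicate biological samples and triplicate assays per dose; one-way ANOVA with Dunnett's method.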

[7] = target: T3, Glucocorticoid receptor (Rattus norvegicus); assay: Activity at endogenous glucocorticoid receptor in rat H42E liver cells assessed as increase in transcriptional activation of pyruvate dehydrogenase kinase at 0.1 uM after 24 hrs by RT-PCR; assay type: cell-based; summary of the method: as §4
Mus musculus [8] = assay: Toxicity in Swiss-Webster mouse assessed as increase in body fat at 10 mg/kg after 28 days; assay type: organism-based; parameters: dose 10 mg/kg; conditions: in vivo, 672 h; summary of the method: as §1
Mus musculus [9] = assay: Toxicity in Swiss-Webster mouse assessed as increase in body fat at 30 mg/kg after 28 days; assay type: organism-based; parameters: dose 30 mg/kg; conditions: in vivo, 672 h; summary of the method: as §1
[10] = target: T4, Glucocorticoid receptor (Homo sapiens) (UniProt P04150); conditions: CV-1
T4 sequence (whole entry): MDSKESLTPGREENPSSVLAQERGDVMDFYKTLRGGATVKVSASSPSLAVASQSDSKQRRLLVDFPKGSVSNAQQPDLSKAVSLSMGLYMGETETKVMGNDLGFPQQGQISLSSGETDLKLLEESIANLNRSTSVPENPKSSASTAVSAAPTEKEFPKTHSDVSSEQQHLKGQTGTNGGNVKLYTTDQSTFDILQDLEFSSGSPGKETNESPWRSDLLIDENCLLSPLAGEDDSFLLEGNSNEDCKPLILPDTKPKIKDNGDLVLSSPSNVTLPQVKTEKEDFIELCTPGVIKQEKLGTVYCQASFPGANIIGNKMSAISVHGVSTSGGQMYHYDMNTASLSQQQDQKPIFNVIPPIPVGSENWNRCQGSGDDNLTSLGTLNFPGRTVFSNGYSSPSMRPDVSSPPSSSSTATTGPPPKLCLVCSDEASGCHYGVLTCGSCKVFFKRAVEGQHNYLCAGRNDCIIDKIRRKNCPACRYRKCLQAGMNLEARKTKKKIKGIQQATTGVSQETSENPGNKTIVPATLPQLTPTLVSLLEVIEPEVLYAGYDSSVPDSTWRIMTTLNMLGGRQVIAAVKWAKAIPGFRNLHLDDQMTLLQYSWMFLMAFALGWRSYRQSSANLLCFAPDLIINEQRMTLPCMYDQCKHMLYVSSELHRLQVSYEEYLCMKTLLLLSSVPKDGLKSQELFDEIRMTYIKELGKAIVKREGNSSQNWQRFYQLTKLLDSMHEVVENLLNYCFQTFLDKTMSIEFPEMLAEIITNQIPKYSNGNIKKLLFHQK

Compound | Activity (Mus musculus [1]) | Activity (Mus musculus [2]) | Ki (Progesterone receptor) [nM] | Ki (Androgen receptor) [nM] | Activity (Mus musculus [3]) | Activity (Mus musculus [4]) | Activity (Mus musculus [5]) | Activity [6] | Activity [7] | Activity (Mus musculus [8]) | Activity (Mus musculus [9]) | ED50 [10] [nM]
COc1c(O)ccc2c1-c1ccc3c(c1/C(=C/c1cccc(C)c1F)O2)C(C)=CC(C)(C)N3 | Toxic | Toxic | 866 | 910 | Active | – | – | – | – | – | – | –
C[C@]12C=CC(=O)C=C1CC[C@@H]1[C@@H]2[C@@H](O)C[C@@]2(C)[C@H]1CC[C@]2(O)C(=O)CO [PREDNISOLONE] | – | Toxic | – | – | Active | Toxic | Toxic | Active | Active | Toxic | Toxic | 4
C[C@@H]1C[C@H]2[C@@H]3CCC4=CC(=O)C=C[C@]4(C)[C@@]3(F)[C@@H](O)C[C@]2(C)[C@@]1(O)C(=O)CO | – | – | – | – | – | – | – | – | – | – | – | 0.1
